Results: ChEMBL document CHEMBL3085669, “Design, synthesis and structure-activity relationship of novel Relacin analogs as inhibitors of Rel proteins” (Eur J Med Chem, 2013)
Calls of active or inactive are those of the source. The calls are words filed in the database; no cut-off is given here.

Key:
[1] = tested on: Deinococcus radiodurans; experiment: Inhibition of Deinococcus radiodurans rel/spo assessed as inhibition of (p)ppGpp synthesis by autoradiography in presence of [alpha32]GTP
Procedure, shortened: (§1)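 Cell-free assay on purified Rel enzymes (Rel/Spo from D. radiodurans, RelA from E. coli), with inhibitor tested across varying concentrations.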

[2] = tested on: Escherichia coli; experiment: Inhibition of Escherichia coli relA assessed as inhibition of (p)ppGpp synthesis by autoradiography in presence of [alpha32]GTP; procedure, shortened: as §1
[3] = tested on: Bacillus subtilis; experiment: Inhibition of Bacillus subtilis relA assessed as reduction in (p)ppGpp level at 2 mM incubated for 15 mins prior to SHX addition measured after 5 to 10 mins by autoradiography
Procedure, shortened: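 B. subtilis cells grown with inhibitor at 2 mM. Stringent response then induced by adding serine hydroxamate, and intracellular (p)ppGpp measured afterwards.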

[4] = tested on: Escherichia coli; experiment: Inhibition of Escherichia coli relA assessed as inhibition of (p)ppGpp synthesis at 1 mM by autoradiography in presence of [alpha32]GTP
Procedure, shortened: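 Purified E. coli RelA assayed in vitro with inhibitor at 1 mM.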

| inhibition [1] | inhibition [2] | inhibition [3] | inhibition [4] | Structure (SMILES) |
| --- | --- | --- | --- | --- |
|  |  |  | 52.1% | CC(C)C(=O)Nc1nc2c(ncn2[C@H]2C[C@H](OC(=O)NCC(=O)O)[C@@H](COC(=O)N[C@@H](CCC(=O)O)C(=O)O)O2)c(=O)[nH]1 |
|  |  |  | 50.4% | CC(C)C(=O)Nc1nc2c(ncn2[C@H]2C[C@H](OC(=O)N[C@@H](CCC(=O)O)C(=O)O)[C@@H](COC(=O)NCC(=O)O)O2)c(=O)[nH]1 |
|  |  | Active | 51.1% | CC(C)C(=O)Nc1nc2c(ncn2[C@H]2C[C@H](OC(=O)NCC(=O)O)[C@@H](COC(=O)NCC(=O)O)O2)c(=O)[nH]1 |
|  |  |  | 50.6% | CC(C)C(=O)Nc1nc2c(ncn2[C@H]2C[C@H](OC(=O)NC(CCC(=O)O)C(=O)O)[C@@H](COC(=O)N[C@@H](CCC(=O)O)C(=O)O)O2)c(=O)[nH]1 (stereo partly drawn) |
|  |  |  | 66.3% | CC(C)C(=O)Nc1nc2c(ncn2[C@H]2C[C@H](OC(=O)NCC(=O)NCC(=O)O)[C@@H](COC(=O)NCC(=O)NCC(=O)O)O2)c(=O)[nH]1 |

Further lines, the compound ahead of its results:

| Structure (SMILES) | inhibition [1] | inhibition [2] | inhibition [3] | inhibition [4] |
| --- | --- | --- | --- | --- |
| CC(C)C(=O)Nc1nc2c(ncn2[C@H]2C[C@H](OC(=O)NC(CCC(=O)O)C(=O)NC(CCC(=O)O)C(=O)O)[C@@H](COC(=O)NC(CCC(=O)O)C(=O)NC(CCC(=O)O)C(=O)O)O2)c(=O)[nH]1 (stereo partly drawn) | Dose-dependent effect | Dose-dependent effect | Active | 80.4% |
| CC(C)C(=O)Nc1nc2c(ncn2[C@H]2C[C@H](OC(=O)NCCN(C)C)[C@@H](COC(=O)NCCN(C)C)O2)c(=O)[nH]1 |  |  |  | 31.2% |
| CC(C)C(=O)Nc1nc2c(ncn2[C@H]2C[C@H](OC(=O)N(CCCN(C)C)CCCN(C)C)[C@@H](COC(=O)N(CCCN(C)C)CCCN(C)C)O2)c(=O)[nH]1 |  |  |  | 12% |
| CC(C)C(=O)Nc1nc2c(ncn2[C@H]2C[C@H](OC(=O)NCCCCCC(=O)O)[C@@H](COC(=O)NCCCCCC(=O)O)O2)c(=O)[nH]1 |  |  |  | 25.6% |
